Values after ≈ are worked out from the molar mass of the structure shown. Active and inactive are the calls of the source. The calls are words filed in the database; no cut-off is given here.
Key:
[1] = Chemical stability of the compound in KH2PO4/Na2HPO4 buffer at pH 5.5 after 6 hrs by NMR spectroscopy; assay type: physicochemical; details: pH 5.5, 6 h
Summary of the method: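 Compounds were exposed at 37 °C to a KH2PO4/Na2HPO4 buffer at pH 5.5, prepared according to the European Pharmacopoeia.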

[2] = (§1) Antiproliferative activity against human KB/HeLa cells assessed as growth inhibition at 3.16 ug/ml after 48 hrs by XTT assay; assay type: functional
Summary of the method: (§2)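 This is the same 48 h XTT assay: 10-point half-log series, 0.3% final DMSO, 3 h XTT/PMS, A490, with untreated cells as 0% and blanks as 100% inhibition. Inhibition at the highest tested concentration was scored as none (<30%) or moderate (≥30%).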

SK-OV-3 [3] = assay: Antiproliferative activity against human SKOV3 cells assessed as growth inhibition at 3.16 ug/ml after 48 hrs by XTT assay; assay type: functional; details: for inhibition at 3.16 µg/mL: SK-OV-3, 48 h; summary of the method: as §2
SF-268 [4] = assay: Antiproliferative activity against human SF268 cells assessed as growth inhibition at 3.16 ug/ml after 48 hrs by XTT assay; assay type: functional; details: for inhibition at 3.16 µg/mL: SF-268, 48 h; summary of the method: as §2
NCI-H460 [5] = assay: Antiproliferative activity against human NCI-H460 cells assessed as growth inhibition at 3.16 ug/ml after 48 hrs by XTT assay; assay type: functional; details: for inhibition at 3.16 µg/mL: NCI-H460, 48 h; summary of the method: as §2
[6] = (§3) Antiproliferative activity against human RKOp27 cells assessed as growth inhibition at 3.16 ug/ml after 48 hrs by XTT assay; assay type: functional; details: RKOp27, 48 h; summary of the method: as §2
[7] = (§4) Antiproliferative activity against human RKOp27IND cells assessed as growth inhibition at 3.16 ug/ml after 48 hrs by XTT assay; assay type: functional; summary of the method: as §2
[8] = Antiproliferative activity against human KB/HeLa cells after 48 hrs by XTT assay; assay type: functional, cell-based
Summary of the method: (§5)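 Compounds were added from DMSO stocks as a 10-point half-log dilution series, with final DMSO adjusted to 0.3%. Cells were incubated for 45 h at 37 °C/5% CO2, then with 1 mg/ml XTT plus PMS for a further 3 h. Absorbance at 490 nm was read after 48 h total. Untreated cells were set as 0% and cell-free blanks as 100% inhibition. EC50 came from nonlinear regression of at least two independent assays.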

SK-OV-3 [9] = assay: Antiproliferative activity against human SKOV3 cells after 48 hrs by XTT assay; assay type: functional, cell-based; details: SK-OV-3, 48 h
Summary of the method: (§6)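 Compounds dissolved in DMSO were added as a 10-point half-log dilution series, with final DMSO adjusted to 0.3%. Cells were incubated 45 h at 37 °C/5% CO2, then XTT (1 mg/ml) plus PMS was added for 3 h more (48 h total). Absorbance was read at 490 nm. Untreated cells were set as 0% inhibition and cell-free blanks as 100%. EC50 was fitted by nonlinear regression from ≥2 independent assays and reported as mean ± SD.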

SF-268 [10] = assay: Antiproliferative activity against human SF268 cells after 48 hrs by XTT assay; assay type: functional, cell-based; details: SF-268, 48 h; summary of the method: as §5
NCI-H460 [11] = assay: Antiproliferative activity against human NCI-H460 cells after 48 hrs by XTT assay; assay type: functional, cell-based; details: NCI-H460, 48 h; summary of the method: as §5
[12] = Antiproliferative activity against human RKOp27 cells after 48 hrs by XTT assay; assay type: functional, cell-based; details: RKOp27, 48 h; summary of the method: as §5
[13] = Antiproliferative activity against human RKOp27IND cells after 48 hrs by XTT assay; assay type: functional, cell-based; summary of the method: as §6
KB = assay: as §1; assay type: functional; summary of the method: as §2
RKOp27 = assay: as §3; assay type: functional; summary of the method: as §2
Homo sapiens = species on record: Homo sapiens; assay: as §4; assay type: functional; summary of the method: as §2

SMILES | inhibition at 3.16 µg/mL [2] | inhibition at 3.16 µg/mL (SK-OV-3 [3]) | inhibition at 3.16 µg/mL (SF-268 [4]) | inhibition at 3.16 µg/mL (NCI-H460 [5]) | inhibition at 3.16 µg/mL [6] | inhibition at 3.16 µg/mL [7] | EC50 [8] | EC50 (SK-OV-3 [9]) | EC50 (SF-268 [10]) | EC50 (NCI-H460 [11]) | EC50 [12] | EC50 [13] | other results
O=C1c2ccncc2C(=O)c2c1ccn2CCCCCCC1CO1 (centres undefined) | < 30% | < 30% | < 30% | < 30% | < 30% | < 30% | – | – | – | – | – | – | Stability [1]: Stable
O=C1c2ccncc2C(=O)c2c1ccn2CCCCN1CC1 | – | – | – | – | – | – | 0.549 µg/mL (≈ 1.86 µM) | 2.19 µg/mL (≈ 7.4 µM) | 1.89 µg/mL (≈ 6.41 µM) | 0.727 µg/mL (≈ 2.46 µM) | 0.299 µg/mL (≈ 1.01 µM) | 2.23 µg/mL (≈ 7.55 µM) | –
CN(C)CCCn1cc(CCN(C)C)c2c1C(=O)c1cnccc1C2=O | – | – | – | – | – | – | > 3.16 µg/mL | > 3.16 µg/mL | > 3.16 µg/mL | > 3.16 µg/mL | > 3.16 µg/mL | > 3.16 µg/mL | –
O=C1c2ccncc2C(=O)c2c1ccn2CC1CO1 (centres undefined) | – | – | – | – | – | – | 0.062 µg/mL (≈ 0.244 µM) | 0.265 µg/mL (≈ 1.04 µM) | 0.2 µg/mL (≈ 0.787 µM) | 0.062 µg/mL (≈ 0.244 µM) | 0.026 µg/mL (≈ 0.102 µM) | 1.3 µg/mL (≈ 5.11 µM) | Stability [1]: Stable
CS(=O)(=O)OCCCCn1ccc2c1C(=O)c1cnccc1C2=O | – | < 30% | – | – | – | < 30% | > 3.16 µg/mL | – | > 3.16 µg/mL | > 3.16 µg/mL | > 3.16 µg/mL | – | –
CN(C)CCc1cn(CCO)c2c1C(=O)c1ccncc1C2=O | – | < 30% | < 30% | < 30% | – | < 30% | > 3.16 µg/mL | – | – | – | > 3.16 µg/mL | – | –
CN(C)CCc1cn(CCCCOS(C)(=O)=O)c2c1C(=O)c1ccncc1C2=O | – | – | – | – | – | – | – | – | – | – | – | – | Stability [1]: Unstable
CN(C)CCc1c[nH]c2c1C(=O)c1ccncc1C2=O | < 30% | < 30% | < 30% | < 30% | < 30% | < 30% | – | – | – | – | – | – | –
O=C1c2ccncc2C(=O)c2c1ccn2CC(O)CN1CC1 (centres undefined) | – | – | – | – | – | – | 0.747 µg/mL (≈ 2.51 µM) | > 3.16 µg/mL | > 3.16 µg/mL | 2.21 µg/mL (≈ 7.44 µM) | 0.899 µg/mL (≈ 3.02 µM) | > 3.16 µg/mL | –
O=C1c2ccncc2C(=O)c2c1ccn2CCCCCCC(O)CN1CC1 (centres undefined) | – | < 30% | < 30% | – | – | < 30% | > 3.16 µg/mL | – | – | > 3.16 µg/mL | > 3.16 µg/mL | – | –
O=C1c2ccncc2C(=O)c2c1ccn2CCCC(O)CN1CC1 (centres undefined) | – | < 30% | < 30% | – | – | < 30% | > 3.16 µg/mL | – | – | > 3.16 µg/mL | > 3.16 µg/mL | – | –
CS(=O)(=O)OCCCCCCCn1ccc2c1C(=O)c1cnccc1C2=O | < 30% | < 30% | < 30% | < 30% | < 30% | < 30% | – | – | – | – | – | – | –
O=C1c2ccncc2C(=O)c2c1ccn2CCCCCCCN1CC1 | – | – | – | – | – | – | > 3.16 µg/mL | > 3.16 µg/mL | > 3.16 µg/mL | > 3.16 µg/mL | 1.19 µg/mL (≈ 3.54 µM) | > 3.16 µg/mL | –
CN(C)CCCc1c[nH]c2c1C(=O)c1ccncc1C2=O | < 30% | < 30% | < 30% | – | < 30% | < 30% | – | – | – | – | – | – | –
O=C1c2c(O)ccc(O)c2C(=O)c2c(NCCNCCO)ccc(NCCNCCO)c21 [MITOXANTRONE] | – | – | – | – | – | – | 0.355 µg/mL (≈ 0.799 µM) | 0.121 µg/mL (≈ 0.272 µM) | 0.315 µg/mL (≈ 0.709 µM) | 0.122 µg/mL (≈ 0.275 µM) | 0.0865 µg/mL (≈ 0.195 µM) | 0.763 µg/mL (≈ 1.72 µM) | –
CN(C)CCc1cn(CCCCCCCO)c2c1C(=O)c1ccncc1C2=O | < 30% | < 30% | < 30% | < 30% | < 30% | < 30% | – | – | – | – | – | – | –
O=C1c2ccncc2C(=O)c2c1ccn2CCCC1CO1 (centres undefined) | – | < 30% | ≥ 30% | – | – | < 30% | > 3.16 µg/mL | – | – | > 3.16 µg/mL | > 3.16 µg/mL | – | Stability [1]: Stable
CN(C)CCc1cn(CCNCCO)c2c1C(=O)c1ccncc1C2=O | – | < 30% | – | < 30% | – | < 30% | > 3.16 µg/mL | – | > 3.16 µg/mL | – | > 3.16 µg/mL | – | –
CN(C)CCc1cn(CCOS(C)(=O)=O)c2c1C(=O)c1ccncc1C2=O | – | – | – | < 30% | < 30% | < 30% | – | – | – | – | – | – | inhibition (KB): inactive; inhibition (SK-OV-3 [3]): inactive; inhibition (SF-268 [4]): inactive; inhibition (NCI-H460 [5]): inactive; inhibition (RKOp27): inactive; inhibition (Homo sapiens): inactive
CN(C)CCc1cn(CCCCN2CC2)c2c1C(=O)c1ccncc1C2=O | – | – | – | – | – | – | 0.512 µg/mL (≈ 1.4 µM) | 1.51 µg/mL (≈ 4.12 µM) | 1.39 µg/mL (≈ 3.8 µM) | 0.722 µg/mL (≈ 1.97 µM) | 0.205 µg/mL (≈ 0.559 µM) | 1.35 µg/mL (≈ 3.68 µM) | –
O=C1c2ccncc2C(=O)c2c1ccn2CCN1CC1 | – | < 30% | – | – | – | – | > 3.16 µg/mL | – | > 3.16 µg/mL | > 3.16 µg/mL | > 3.16 µg/mL | > 3.16 µg/mL | –
CN(C)CCc1cn(CCCCO)c2c1C(=O)c1ccncc1C2=O | < 30% | < 30% | < 30% | < 30% | < 30% | < 30% | – | – | – | – | – | – | –
CN(C)CCc1cn(CCCCCCCN2CC2)c2c1C(=O)c1ccncc1C2=O | – | – | < 30% | – | – | < 30% | > 3.16 µg/mL | > 3.16 µg/mL | – | > 3.16 µg/mL | > 3.16 µg/mL | – | –
CN(C)CCc1cn(CCN2CC2)c2c1C(=O)c1ccncc1C2=O | – | – | – | – | – | – | 0.972 µg/mL (≈ 2.87 µM) | 2.74 µg/mL (≈ 8.09 µM) | 2.41 µg/mL (≈ 7.12 µM) | > 3.16 µg/mL | 0.784 µg/mL (≈ 2.32 µM) | 2.36 µg/mL (≈ 6.99 µM) | –
CN(C)CCc1cn(CCCCCCCOS(C)(=O)=O)c2c1C(=O)c1ccncc1C2=O | – | – | – | – | – | – | – | – | – | – | – | – | Stability [1]: Unstable
CN(C)CCCc1cn(CCCN(C)C)c2c1C(=O)c1ccncc1C2=O | < 30% | < 30% | < 30% | – | – | < 30% | – | – | – | > 3.16 µg/mL | > 3.16 µg/mL | – | –
CN(C)CCc1cn(CCN(C)C)c2c1C(=O)c1ccncc1C2=O | < 30% | < 30% | < 30% | < 30% | < 30% | < 30% | – | – | – | – | – | – | –
CS(=O)(=O)OCCn1ccc2c1C(=O)c1cnccc1C2=O | < 30% | < 30% | < 30% | – | < 30% | ≥ 30% | – | – | – | > 3.16 µg/mL | – | – | –
CNCCn1cc(CCN(C)C)c2c1C(=O)c1cnccc1C2=O | – | – | – | – | – | – | > 3.16 µg/mL | > 3.16 µg/mL | > 3.16 µg/mL | > 3.16 µg/mL | > 3.16 µg/mL | > 3.16 µg/mL | –

— ChEMBL document CHEMBL1770061, “Synthesis and antiproliferative activity of new cytotoxic azanaphthoquinone pyrrolo-annelated derivatives: Part II” (Bioorg Med Chem Lett, 2011)
